# Experimental data taken from ChEMBL document CHEMBL1124774, “Synthesis and biological activity of some derivatives of rifamycin P” (1990).
# Tests used:
# Type in all cases: functional
# [1] = tested on: Escherichia coli; test: In vitro antibacterial activity of compound against Escherichia coli SKF 12140
# [2] = tested on: Klebsiella pneumoniae; test: In vitro antibacterial activity of compound against Klebsiella pneumoniae ISM
# [3] = tested on: Mycobacterium scrofulaceum; test: In vitro activity of compound against slowly growing Mycobacterium scrofulaceum 1292
# How it was run: (§1)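 Medium was Middlebrook 7H10 agar with 2% glycerol and 10% OADC. Organisms from Loevenstein-Jensen slants were grown in 7H9 broth with 0.5% Tween and 10% OADC, adjusted to McFarland no. 1, and spotted with a multipoint inoculator. Sealed plates were incubated at 22, 30 or 37 °C for 4-20 days depending on strain.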
# [4] = tested on: Mycobacterium scrofulaceum; test: In vitro activity of compound against slowly growing Mycobacterium scrofulaceum 1293; how it was run: as §1
# [5] = tested on: Mycobacterium scrofulaceum; test: In vitro activity of compound against slowly growing Mycobacterium scrofulaceum 1297; how it was run: as §1
# [6] = tested on: Mycobacterium scrofulaceum; test: In vitro activity of compound against slowly growing Mycobacterium scrofulaceum 1301; how it was run: as §1
# [7] = tested on: Mycolicibacterium smegmatis; test: In vitro activity of compound against rapidly growing Mycobacterium smegmatis 139; how it was run: as §1
# [8] = tested on: Mycolicibacterium smegmatis; test: In vitro activity of compound against rapidly growing Mycobacterium smegmatis 1442; how it was run: as §1
# [9] = tested on: Mycolicibacterium smegmatis; test: In vitro activity of compound against rapidly growing Mycobacterium smegmatis 31; how it was run: as §1
# [10] = tested on: Mycobacterium xenopi; test: In vitro activity compound against slowly growing Mycobacterium xenopi 1446; how it was run: as §1
# [11] = tested on: Mycobacterium xenopi; test: In vitro activity of compound against slowly growing Mycobacterium xenopi 554; how it was run: as §1
# [12] = tested on: Mycobacterium xenopi; test: In vitro activity of compound against slowly growing Mycobacterium xenopi 555; how it was run: as §1
# [13] = tested on: Mycolicibacterium phlei; test: In vitro activity of compound against rapidly growing Mycobacterium phlei 141; how it was run: as §1
# [14] = tested on: Mycolicibacterium phlei; test: In vitro activity of compound against rapidly growing Mycobacterium phlei 1283; how it was run: as §1
# [15] = tested on: Mycolicibacterium phlei; test: In vitro activity of compound against rapidly growing Mycobacterium phlei 1289; how it was run: as §1
# [16] = tested on: Mycobacterium kansasii; test: In vitro activity of compound against slowly growing Mycobacterium kansasii 1299; how it was run: as §1
# [17] = tested on: Mycobacterium marinum; test: In vitro activity of compound against slowly growing Mycobacterium marinum 1388; how it was run: as §1
# [18] = tested on: Mycobacterium marinum; test: In vitro activity of compound against slowly growing Mycobacterium marinum 1390; how it was run: as §1
# [19] = tested on: Mycobacterium marinum; test: In vitro activity of compound against slowly growing Mycobacterium marinum 1391; how it was run: as §1
# [20] = tested on: Mycolicibacterium fortuitum; test: In vitro activity of compound against rapidly growing Mycobacterium fortuitum 114; how it was run: as §1
# [21] = tested on: Mycolicibacterium fortuitum; test: In vitro activity of compound against rapidly growing Mycobacterium fortuitum 1285; how it was run: as §1
# [22] = tested on: Mycolicibacterium fortuitum; test: In vitro activity of compound against rapidly growing Mycobacterium fortuitum 1287; how it was run: as §1
# [23] = tested on: Mycolicibacterium fortuitum; test: In vitro activity compound against rapidly growing Mycobacterium fortuitum 1302; how it was run: as §1
# [24] = tested on: Mycolicibacterium fortuitum; test: In vitro activity of compound against rapidly growing Mycobacterium fortuitum 140; how it was run: as §1
# [25] = tested on: Mycolicibacterium fortuitum; test: In vitro activity compound against rapidly growing Mycobacterium fortuitum 1440; how it was run: as §1
# [26] = tested on: Mycolicibacterium fortuitum; test: In vitro activity of compound against rapidly growing Mycobacterium fortuitum 646; how it was run: as §1
# [27] = tested on: Mycolicibacterium fortuitum; test: In vitro activity of compound against rapidly growing Mycobacterium fortuitum 726; how it was run: as §1
# [28] = tested on: Mycobacterium gordonae; test: In vitro activity of compound against slowly growing Mycobacterium gordonae 1294; how it was run: as §1
# [29] = tested on: Mycobacterium gordonae; test: In vitro activity of compound against slowly growing Mycobacterium gordonae 1441; how it was run: as §1
# [30] = tested on: Mycobacterium kansasii; test: In vitro activity of compound against slowly growing Mycobacterium kansasii 1291; how it was run: as §1
# [31] = tested on: Mycobacterium kansasii; test: In vitro activity of compound against slowly growing Mycobacterium kansasii 1298; how it was run: as §1
# [32] = tested on: Mycolicibacterium flavescens; test: In vitro activity of compound against rapidly growing Mycobacterium flavescens 1284; how it was run: as §1
# [33] = tested on: Mycolicibacterium flavescens; test: In vitro activity of compound against rapidly growing Mycobacterium flavescens 1286; how it was run: as §1
# [34] = tested on: Mycobacterium marinum; test: In vitro activity of compound against slowly growing Mycobacterium marinum 1392 h; how it was run: as §1
# [35] = tested on: Mycobacterium marinum; test: In vitro activity of compound against slowly growing Mycobacterium marinum 1393; how it was run: as §1
# [36] = tested on: Mycobacterium marinum; test: In vitro activity of compound against slowly growing Mycobacterium marinum 1394; how it was run: as §1
# [37] = tested on: Mycobacterium marinum; test: In vitro activity of compound against slowly growing Mycobacterium marinum 1447; how it was run: as §1
# [38] = tested on: Mycobacterium tuberculosis; test: In vitro antibacterial activity of compound against Mycobacterium tuberculosis H37Rv ATCC 9660
# [39] = tested on: Mycobacteroides chelonae; test: In vitro activity of compound against rapidly growing Mycobacterium chelonae 1443; how it was run: as §1
# [40] = tested on: Mycobacterium avium; test: 50% inhibition of the 20 Mycobacterium (MAC) avium complex clinical isolates
# How it was run: (§2)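 Agar-dilution MICs, 2-fold dilutions over 128-0.0001 μg/mL, on Middlebrook 7H10 agar with 2% glycerol and 10% OADC. Organisms from Loevenstein-Jensen slants were grown in 7H9 broth with 0.5% Tween and 10% OADC, adjusted to McFarland no. 1, and spotted with a multipoint inoculator. Plates were sealed and incubated at 22, 30 or 37 °C for 4-20 days depending on strain.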
# [41] = tested on: Mycobacterium avium; test: Minimum inhibitory concentration of compound against 20 Mycobacterium avium complex (MAC) clinical isolates; how it was run: as §2
# [42] = tested on: Neisseria gonorrhoeae; test: In vitro antibacterial activity of compound against Neisseria gonorrhoeae ISM 68/126
# [43] = tested on: Pseudomonas aeruginosa; test: In vitro antibacterial activity of compound against Pseudomonas aeruginosa ATCC 10145
# How it was run: (§3)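 Twofold microdilution MIC in Iso-Sensitest broth over 128-0.0001 µg/mL. Inoculum was 10^4 cfu/mL, with incubation at 37 °C for 18-24 h.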
# [44] = tested on: Proteus vulgaris; test: In vitro antibacterial activity of compound against Proteus vulgaris X19H ATCC 881
# [45] = tested on: Staphylococcus epidermidis; test: In vitro antibacterial activity of compound against Staphylococcus epidermidis ATCC 12228; how it was run: as §3
# [46] = tested on: Streptococcus pyogenes; test: In vitro antibacterial activity of compound against Streptococcus pyogenes C 203 SKF 13400
# How it was run: (§4)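 Streptococcal MICs were run by twofold microdilution in Todd-Hewitt broth over 128-0.0001 µg/mL. Inoculum was 10^4 cfu/mL, with incubation at 37 °C for 18-24 h.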
# [47] = tested on: Staphylococcus aureus; test: In vitro antibacterial activity of compound against Staphylococcus aureus Tour L 165; how it was run: as §3
# [48] = tested on: Streptococcus pneumoniae; test: In vitro antibacterial activity of compound against Streptococcus pneumoniae UC 41; how it was run: as §4
# [49] = tested on: Enterococcus faecalis; test: In vitro antibacterial activity of compound against Streptococcus faecalis ATCC 7080.; how it was run: as §3
# [50] = tested on: Mycolicibacterium fortuitum; test: In vitro activity of compound against rapidly growing Mycobacterium fortuitum 645; how it was run: as §1
# [51] = tested on: Haemophilus influenzae; test: In vitro antibacterial activity of compound against Haemophilus influenzae ATCC 19418
# [52] = tested on: Mycobacterium xenopi; test: In vitro activity of compound against slowly growing Mycobacterium xenopi 556; how it was run: as §1
structure (smiles),measurement,setting,value
COC1/C=C/OC2(C)Oc3c(C)c(O)c4c(O)c(c5c(c4c3C2=O)=NC2(CCN(CC(C)C)CC2)N=5)NC(=O)/C(C)=C\C=C\C(C)C(O)C(C)C(O)C(C)C(OC(C)=O)C1C (configuration not stated),MIC,[1],16 µg/mL
same,MIC,[2],16 µg/mL
same,MIC50,[3],0.032 µg/mL
same,MIC50,[4],0.032 µg/mL
same,MIC50,[5],0.063 µg/mL
same,MIC50,[6],2 µg/mL
same,MIC50,[7],4 µg/mL
same,MIC50,[8],4 µg/mL
same,MIC50,[9],4 µg/mL
same,MIC50,[10],0.125 µg/mL
same,MIC50,[11],0.125 µg/mL
same,MIC50,[12],0.125 µg/mL
same,MIC50,[13],0.061 µg/mL
same,MIC50,[14],0.016 µg/mL
same,MIC50,[15],2 µg/mL
same,MIC50,[16],0.5 µg/mL
same,MIC50,[17],0.25 µg/mL
same,MIC50,[18],1 µg/mL
same,MIC50,[19],0.25 µg/mL
same,MIC50,[20],8 µg/mL
same,MIC50,[21],4 µg/mL
same,MIC50,[22],1 µg/mL
same,MIC50,[23],1 µg/mL
same,MIC50,[24],4 µg/mL
same,MIC50,[25],16 µg/mL
same,MIC50,[26],8 µg/mL
same,MIC50,[27],16 µg/mL
same,MIC50,[28],0.5 µg/mL
same,MIC50,[29],1 µg/mL
same,MIC50,[30],1 µg/mL
same,MIC50,[31],0.063 µg/mL
same,MIC50,[32],8 µg/mL
same,MIC50,[33],0.063 µg/mL
same,MIC50,[34],0.25 µg/mL
same,MIC50,[35],0.25 µg/mL
same,MIC50,[36],0.25 µg/mL
same,MIC50,[37],0.25 µg/mL
same,MIC,[38],0.008 µg/mL
same,MIC50,[39],32 µg/mL
same,MIC50,[40],1 µg/mL
same,MIC50,[41],0.25 µg/mL
same,MIC,[42],0.5 µg/mL
same,MIC,[43],8 µg/mL
same,MIC,[44],16 µg/mL
same,MIC,[45],0.032 µg/mL
same,MIC,[46],0.032 µg/mL
same,MIC,[47],0.063 µg/mL
same,MIC,[48],0.032 µg/mL
same,MIC,[49],2 µg/mL
same,MIC50,[50],1 µg/mL
same,MIC,[51],0.125 µg/mL
same,MIC50,[52],0.125 µg/mL
